Experimental data as given in ChEMBL document CHEMBL1121817, “Synthesis and pharmacological properties of 1,2,3,4,5,6-hexahydro-1,6-methano-2-benzazocines” (J Med Chem, 1981).
Where “and” joins values, the source holds several entries; their conditions need not be identical. Equal values may be shown once. Calls of active or inactive are those of the source. The calls are words filed in the database; no cut-off is given here.

How the values were obtained:
Mus musculus [1] = organism: Mus musculus; test: Analgesic potency was determined by the Eddy hotplate method on mice expressed as effective dose; IA=Inactive; assay type: functional, organism-based
Outline: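 Mice, Eddy hot-plate analgesia. Test compounds given as aqueous solutions of their hydrochloride, hydrobromide or oxalate salts. ED50 reported in mg/kg and μmol/kg, some with a range in parentheses. Where full activity could not be reached without toxicity, an approximate value is cited. Lethality was scored as LD50 in mg/kg or as deaths per ten mice at 50 mg/kg.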

[2] = Analgesic potency was determined by the Eddy hotplate method on mice expressed as lethal dose; assay type: ADME, organism-based; conditions: mouse, in vivo
Outline: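 Toxicity was tested in mice in the same series, using aqueous solutions of the hydrochloride, hydrobromide or oxalate salt, and LD50 is reported in mg/kg. When material was scarce, deaths out of ten mice given a single 50 mg/kg dose were recorded instead.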

Mus musculus [3] = organism: Mus musculus; test: Analgesic potency was determined by the Eddy hotplate method on mice; assay type: functional
Mus musculus [4] = organism: Mus musculus; test: Analgesic potency was determined by the Eddy hotplate method on mice expressed as effective dose; assay type: functional
Outline: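 Mouse Eddy hot-plate test. Compounds were given as aqueous solutions of the hydrochloride, hydrobromide or oxalate salt. ED50 is reported in mg/kg and μmol/kg, with a range in parentheses for some entries.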

| Structure (SMILES) | LD50 [2] [mg/kg] | ED50 (Mus musculus [3]) | other results |
| --- | --- | --- | --- |
| COc1ccc2c(c1)C1CCCN(CCc3ccccc3)C2C1 (stereo unspecified) |  |  | ED50 (Mus musculus [1]): inactive |
| C=CCN1CCCC2CC1c1ccccc12.Cl (stereo unspecified) | 110 | 28 mg/kg and 112 µmol/kg |  |
| O=C(O)C(=O)O.c1ccc2c(c1)C1CCCNC2C1 (stereo unspecified) | 225 |  |  |
| COc1ccc2c(c1)C1CCCN(C)C2C1.O=C(O)C(=O)O (stereo unspecified) | 157 |  | ED50 (Mus musculus [4]): 16 mg/kg and 52 µmol/kg |
| Br.Oc1ccc2c(c1)C1CCCN(CCc3ccccc3)C2C1 (stereo unspecified) |  |  | ED50 (Mus musculus [4]): 14 mg/kg and 37 µmol/kg |
| O=C(O)C(=O)O.c1ccc(CCN2CCCC3CC2c2ccccc23)cc1 (stereo unspecified) | 225 |  |  |
| CC(C)=CCN1CCCC2CC1c1ccccc12.O=C(O)C(=O)O (stereo unspecified) | 130 |  |  |
| Br.CN1CCCC2CC1c1ccccc12 (stereo unspecified) |  | 45 mg/kg and 168 µmol/kg |  |
| Cl.c1ccc(CCN2CCCC3CC2c2ccccc23)cc1 (stereo unspecified) | 225 | 86 mg/kg and 246 µmol/kg |  |
| COc1ccc2c(c1)C1CCCNC2C1.O=C(O)C(=O)O (stereo unspecified) |  |  | ED50 (Mus musculus [4]): 64 mg/kg and 218 µmol/kg |
| CN1CCCC2CC1c1ccc(O)cc12 (stereo unspecified) |  |  | ED50 (Mus musculus [1]): inactive |
| Br.CCCN1CCCC2CC1c1ccc(O)cc12 (stereo unspecified) |  |  | ED50 (Mus musculus [4]): 32 mg/kg and 103 µmol/kg |
| COc1ccc2c(c1)C1CCCN(CC=C(C)C)C2C1.O=C(O)C(=O)O (stereo unspecified) | 300 |  | ED50 (Mus musculus [1]): inactive |
| CC(C)=CCN1CCCC2CC1c1ccccc12.Cl (stereo unspecified) | 65 | 48 mg/kg and 173 µmol/kg |  |
| COc1ccc2c3c1O[C@H]1[C@@H](O)C=C[C@H]4[C@@H](C2)N(C)CC[C@@]341.COc1ccc2c3c1O[C@H]1[C@@H](O)C=C[C@H]4[C@@H](C2)N(C)CC[C@@]341.O.O=P(O)(O)O.O=P(O)(O)O [CODEINE PHOSPHATE] |  | 6.8 mg/kg and 17 µmol/kg |  |
| C=CCN1CCCC2CC1c1ccccc12.O=C(O)C(=O)O (stereo unspecified) | 150 |  |  |
| CCCN1CCCC2CC1c1ccccc12.O=C(O)C(=O)O (stereo unspecified) | 110 |  |  |
| CCCN1CCCC2CC1c1ccccc12.Cl (stereo unspecified) | 75 | 28 mg/kg and 112 µmol/kg |  |
| Cl.c1ccc2c(c1)C1CCCNC2C1 (stereo unspecified) | 225 | 12 mg/kg and 57 µmol/kg |  |
